For series [1], the target named is T1, ATP-dependent translocase ABCB1 (Homo sapiens, UniProt P08183). Nature of the series: Reversal of multi-drug resistance in L5178Y cells transfected with human MDR1 as relative fluorescent rhodamine123 activity at 1 ug/mL. Format: cell-based. The gist of the method:
(§1)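 L5178Y mouse T-cell lymphoma subline carrying the human MDR1 gene, with the parental drug-sensitive line also listed. A larger number of cells was exposed to compound for 30 min. Rhodamine 123 accumulation was read by fluorescence, and P-gp-mediated efflux reversal was expressed as a fluorescence activity ratio.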

For series [2], the target named is T1, ATP-dependent translocase ABCB1. Nature of the series: Antiproliferative activity against human MDR1 transfected mouse L5178Y cell line. Format: functional, cell-based. The note with it: read-out: ID50 (the source's name) (converted).
For series [3] the target is unchanged. Nature of the series: Reversal of multi-drug resistance in L5178Y cells transfected with human MDR1 as relative fluorescent rhodamine123 activity at 0.1 ug/mL. Format: cell-based. The gist of the method:
as §1

T1 sequence (P08183 whole entry): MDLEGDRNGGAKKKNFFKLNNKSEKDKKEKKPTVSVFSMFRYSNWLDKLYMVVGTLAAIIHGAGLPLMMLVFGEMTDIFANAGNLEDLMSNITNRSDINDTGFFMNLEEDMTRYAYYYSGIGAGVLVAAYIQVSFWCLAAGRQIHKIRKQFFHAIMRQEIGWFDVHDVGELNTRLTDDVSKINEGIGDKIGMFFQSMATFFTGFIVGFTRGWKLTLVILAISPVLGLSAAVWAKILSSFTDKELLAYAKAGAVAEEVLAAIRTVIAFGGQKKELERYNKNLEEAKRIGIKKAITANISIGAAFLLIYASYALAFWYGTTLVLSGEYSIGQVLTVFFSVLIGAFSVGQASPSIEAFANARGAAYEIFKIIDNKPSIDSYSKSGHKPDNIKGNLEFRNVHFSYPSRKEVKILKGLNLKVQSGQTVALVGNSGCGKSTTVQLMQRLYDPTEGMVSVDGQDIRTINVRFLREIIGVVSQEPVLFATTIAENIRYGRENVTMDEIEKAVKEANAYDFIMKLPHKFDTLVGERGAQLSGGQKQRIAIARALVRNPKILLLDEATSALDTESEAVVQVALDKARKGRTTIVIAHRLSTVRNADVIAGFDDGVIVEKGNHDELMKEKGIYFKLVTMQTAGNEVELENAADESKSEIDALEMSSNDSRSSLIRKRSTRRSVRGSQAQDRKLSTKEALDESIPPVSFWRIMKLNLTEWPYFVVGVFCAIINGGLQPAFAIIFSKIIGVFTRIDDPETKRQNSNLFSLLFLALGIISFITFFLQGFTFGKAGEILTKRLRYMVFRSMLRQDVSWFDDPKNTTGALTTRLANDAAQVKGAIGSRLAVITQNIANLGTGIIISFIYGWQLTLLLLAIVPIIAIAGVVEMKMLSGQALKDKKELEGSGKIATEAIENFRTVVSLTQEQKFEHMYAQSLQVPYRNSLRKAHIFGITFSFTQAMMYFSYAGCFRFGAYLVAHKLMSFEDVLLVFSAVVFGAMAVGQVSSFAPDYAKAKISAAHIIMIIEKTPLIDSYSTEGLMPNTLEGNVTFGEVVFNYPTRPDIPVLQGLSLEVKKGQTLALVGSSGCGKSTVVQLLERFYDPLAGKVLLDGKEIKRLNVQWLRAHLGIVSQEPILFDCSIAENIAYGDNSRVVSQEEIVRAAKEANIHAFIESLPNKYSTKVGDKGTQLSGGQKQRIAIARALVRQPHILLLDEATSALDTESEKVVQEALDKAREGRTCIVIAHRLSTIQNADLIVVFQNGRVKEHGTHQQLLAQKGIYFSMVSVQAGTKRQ

For `COc1ccc(CCN(C)CC#CCN2C(=O)C3C4c5ccccc5C(c5ccccc54)C3C2=O)cc1OC` (centres undefined), the values for the Ratio in series [1] and in series [3] were 89.35 and 2.65, respectively. Besides, in series [2], the GI50 was 2.55 µM.

`COc1ccc(CCN(C)CCN2C(=O)C3C4c5ccccc5C(c5ccccc54)C3C2=O)cc1OC` (centres undefined): the results for the Ratio in series [1] and in series [3] were 47.85 and 2.76, respectively. The GI50 in series [2] was 4.23 µM.

With `COc1ccc(CCN(C)CCCN2C(=O)C3C4c5ccccc5C(c5ccccc54)C3C2=O)cc1OC` (centres undefined), the Ratio in series [1] is recorded as 28.62; in series [3], 7.91. The GI50 in series [2] was 5.72 µM.

The values are drawn from ChEMBL document CHEMBL1147796, “New potent P-glycoprotein inhibitors carrying a polycyclic scaffold” (J Med Chem, 2006).
